Source: ChEMBL document CHEMBL1154674, “Synthesis and evaluation of three 18F-labeled aminophenylbenzothiazoles as amyloid imaging agents” (J Med Chem, 2009)

Tests used:
Type in all cases: ADME, organism-based
Liver [1] = test: Biodistribution in NMRI mouse liver at 3.7 MBq/mL, iv after 2 mins by gamma counting; conditions: in vivo
Summary of the method: (§1)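 Male NMRI mice (30-40 g) under isoflurane (1.5-2.5% in oxygen) got 0.1 mL of HPLC-purified tracer diluted with 0.9% NaCl to 3.7 MBq/mL (ethanol ≤10%) via tail vein. Mice were decapitated at 2 or 60 min p.i., and organs, blood and urine were weighed and γ-counted. Values are background-corrected %ID or %ID/g, with blood mass taken as 7% of body mass.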

Cerebellum [2] = test: Biodistribution in NMRI mouse cerebellum at 3.7 MBq/mL, iv after 60 mins by gamma counting; conditions: in vivo, 1 h; summary of the method: as §1
Lung [3] = test: Biodistribution in NMRI mouse lung at 3.7 MBq/mL, iv after 60 mins by gamma counting; conditions: in vivo, 1 h; summary of the method: as §1
[4] = Drug level in NMRI mouse cerebrum assessed as standard uptake value at 3.7 MBq/mL, iv after 60 mins by gamma counting; conditions: in vivo, 1 h
Summary of the method: (§2)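 Male NMRI mice (30-40 g) were anaesthetised with isoflurane. Each received 0.1 mL of HPLC-purified tracer, diluted in 0.9% NaCl to 3.7 MBq/mL (ethanol ≤10%), via a tail vein. Mice were decapitated at 2 or 60 min. Organs were dissected, weighed and γ-counted with background correction. SUV = (organ cpm/organ weight)/(total recovered counts/body weight). Blood mass was taken as 7% of body mass.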

Intestine [5] = test: Biodistribution in NMRI mouse intestine at 3.7 MBq/mL, iv after 60 mins by gamma counting; conditions: in vivo, 1 h; summary of the method: as §1
[6] = Biodistribution in NMRI mouse cerebrum assessed per gram of tissue at 3.7 MBq/mL, iv after 60 mins by gamma counting; conditions: in vivo, 1 h; summary of the method: as §1
[7] = Biodistribution in NMRI mouse urine at 3.7 MBq/mL, iv after 60 mins by gamma counting; conditions: in vivo, 1 h; summary of the method: as §1
Liver [8] = test: Biodistribution in NMRI mouse liver assessed per gram of tissue at 3.7 MBq/mL, iv after 60 mins by gamma counting; conditions: in vivo, 1 h; summary of the method: as §1
[9] = Drug level in NMRI mouse cerebrum assessed as standard uptake value at 3.7 MBq/mL, iv after 2 mins by gamma counting; conditions: in vivo; summary of the method: as §2
Lung [10] = test: Drug level in NMRI mouse lung assessed as standard uptake value at 3.7 MBq/mL, iv after 2 mins by gamma counting; conditions: in vivo; summary of the method: as §2
Lung [11] = test: Biodistribution in NMRI mouse lung assessed per gram of tissue at 3.7 MBq/mL, iv after 2 mins by gamma counting; conditions: in vivo; summary of the method: as §1
Kidney [12] = test: Biodistribution in NMRI mouse kidney at 3.7 MBq/mL, iv after 60 mins by gamma counting; conditions: in vivo, 1 h; summary of the method: as §1
Heart [13] = test: Biodistribution in NMRI mouse heart at 3.7 MBq/mL, iv after 60 mins by gamma counting; conditions: in vivo, 1 h; summary of the method: as §1
[14] = Biodistribution in NMRI mouse cerebrum at 3.7 MBq/mL, iv after 2 mins by gamma counting; conditions: in vivo; summary of the method: as §1
Liver [15] = test: Drug level in NMRI mouse liver assessed as standard uptake value at 3.7 MBq/mL, iv after 60 mins by gamma counting; conditions: in vivo, 1 h; summary of the method: as §2
Kidney [16] = test: Drug level in NMRI mouse kidney assessed as standard uptake value at 3.7 MBq/mL, iv after 2 mins by gamma counting; conditions: in vivo; summary of the method: as §2
Stomach [17] = test: Biodistribution in NMRI mouse stomach at 3.7 MBq/mL, iv after 60 mins by gamma counting; conditions: in vivo, 1 h; summary of the method: as §1
[18] = Biodistribution in NMRI mouse cerebrum assessed per gram of tissue at 3.7 MBq/mL, iv after 2 mins by gamma counting; conditions: in vivo; summary of the method: as §1
Blood [19] = test: Biodistribution in NMRI mouse blood at 3.7 MBq/mL, iv after 2 mins by gamma counting; conditions: in vivo; summary of the method: as §1
[20] = Biodistribution in NMRI mouse spleen/pancreas at 3.7 MBq/mL, iv after 60 mins by gamma counting; conditions: in vivo, 1 h; summary of the method: as §1
Heart [21] = test: Biodistribution in NMRI mouse heart assessed per gram of tissue at 3.7 MBq/mL, iv after 2 mins by gamma counting; conditions: in vivo; summary of the method: as §1
[22] = Biodistribution in NMRI mouse spleen/pancreas assessed per gram of tissue at 3.7 MBq/mL, iv after 2 mins by gamma counting; conditions: in vivo; summary of the method: as §1
Cerebellum [23] = test: Biodistribution in NMRI mouse cerebellum at 3.7 MBq/mL, iv after 2 mins by gamma counting; conditions: in vivo; summary of the method: as §1
Kidney [24] = test: Biodistribution in NMRI mouse kidney assessed per gram of tissue at 3.7 MBq/mL, iv after 2 mins by gamma counting; conditions: in vivo; summary of the method: as §1
Blood [25] = test: Biodistribution in NMRI mouse blood assessed per gram of tissue at 3.7 MBq/mL, iv after 2 mins by gamma counting; conditions: in vivo; summary of the method: as §1
Cerebellum [26] = test: Drug level in NMRI mouse cerebellum assessed as standard uptake value at 3.7 MBq/mL, iv after 2 mins by gamma counting; conditions: in vivo; summary of the method: as §2
Liver [27] = test: Biodistribution in NMRI mouse liver at 3.7 MBq/mL, iv after 60 mins by gamma counting; conditions: in vivo, 1 h; summary of the method: as §1
Kidney [28] = test: Biodistribution in NMRI mouse kidney at 3.7 MBq/mL, iv after 2 mins by gamma counting; conditions: in vivo; summary of the method: as §1
[29] = Drug level in NMRI mouse spleen/pancreas assessed as standard uptake value at 3.7 MBq/mL, iv after 60 mins by gamma counting; conditions: in vivo, 1 h; summary of the method: as §2
[30] = Biodistribution in NMRI mouse spleen/pancreas at 3.7 MBq/mL, iv after 2 mins by gamma counting; conditions: in vivo; summary of the method: as §1
Blood [31] = test: Drug level in NMRI mouse blood assessed as standard uptake value at 3.7 MBq/mL, iv after 2 mins by gamma counting; conditions: in vivo; summary of the method: as §2
Lung [32] = test: Drug level in NMRI mouse lung assessed as standard uptake value at 3.7 MBq/mL, iv after 60 mins by gamma counting; conditions: in vivo, 1 h; summary of the method: as §2
Cerebellum [33] = test: Biodistribution in NMRI mouse cerebellum assessed per gram of tissue at 3.7 MBq/mL, iv after 2 mins by gamma counting; conditions: in vivo; summary of the method: as §1
Blood [34] = test: Biodistribution in NMRI mouse blood assessed per gram of tissue at 3.7 MBq/mL, iv after 60 mins by gamma counting; conditions: in vivo, 1 h; summary of the method: as §1
Cerebellum [35] = test: Drug level in NMRI mouse cerebellum assessed as standard uptake value at 3.7 MBq/mL, iv after 60 mins by gamma counting; conditions: in vivo, 1 h; summary of the method: as §2
Lung [36] = test: Biodistribution in NMRI mouse lung at 3.7 MBq/mL, iv after 2 mins by gamma counting; conditions: in vivo; summary of the method: as §1
Kidney [37] = test: Drug level in NMRI mouse kidney assessed as standard uptake value at 3.7 MBq/mL, iv after 60 mins by gamma counting; conditions: in vivo, 1 h; summary of the method: as §2
Stomach [38] = test: Biodistribution in NMRI mouse stomach at 3.7 MBq/mL, iv after 2 mins by gamma counting; conditions: in vivo; summary of the method: as §1
Liver [39] = test: Biodistribution in NMRI mouse liver assessed per gram of tissue at 3.7 MBq/mL, iv after 2 mins by gamma counting; conditions: in vivo
Intestine [40] = test: Biodistribution in NMRI mouse intestine at 3.7 MBq/mL, iv after 2 mins by gamma counting; conditions: in vivo; summary of the method: as §1
Heart [41] = test: Drug level in NMRI mouse heart assessed as standard uptake value at 3.7 MBq/mL, iv after 2 mins by gamma counting; conditions: in vivo; summary of the method: as §2
Liver [42] = test: Drug level in NMRI mouse liver assessed as standard uptake value at 3.7 MBq/mL, iv after 2 mins by gamma counting; conditions: in vivo; summary of the method: as §2
Lung [43] = test: Biodistribution in NMRI mouse lung assessed per gram of tissue at 3.7 MBq/mL, iv after 60 mins by gamma counting; conditions: in vivo, 1 h; summary of the method: as §1
Cerebellum [44] = test: Biodistribution in NMRI mouse cerebellum assessed per gram of tissue at 3.7 MBq/mL, iv after 60 mins by gamma counting; conditions: in vivo, 1 h; summary of the method: as §1
Blood [45] = test: Drug level in NMRI mouse blood assessed as standard uptake value at 3.7 MBq/mL, iv after 60 mins by gamma counting; conditions: in vivo, 1 h; summary of the method: as §2
Kidney [46] = test: Biodistribution in NMRI mouse kidney assessed per gram of tissue at 3.7 MBq/mL, iv after 60 mins by gamma counting; conditions: in vivo, 1 h; summary of the method: as §1
[47] = Biodistribution in NMRI mouse spleen/pancreas assessed per gram of tissue at 3.7 MBq/mL, iv after 60 mins by gamma counting; conditions: in vivo, 1 h; summary of the method: as §1
[48] = Drug level in NMRI mouse spleen/pancreas assessed as standard uptake value at 3.7 MBq/mL, iv after 2 mins by gamma counting; conditions: in vivo; summary of the method: as §2
Heart [49] = test: Biodistribution in NMRI mouse heart at 3.7 MBq/mL, iv after 2 mins by gamma counting; conditions: in vivo; summary of the method: as §1
Heart [50] = test: Drug level in NMRI mouse heart assessed as standard uptake value at 3.7 MBq/mL, iv after 60 mins by gamma counting; conditions: in vivo, 1 h; summary of the method: as §2
Heart [51] = test: Biodistribution in NMRI mouse heart assessed per gram of tissue at 3.7 MBq/mL, iv after 60 mins by gamma counting; conditions: in vivo, 1 h; summary of the method: as §1
[52] = Biodistribution in NMRI mouse urine at 3.7 MBq/mL, iv after 2 mins by gamma counting; conditions: in vivo; summary of the method: as §1
[53] = Biodistribution in NMRI mouse cerebrum at 3.7 MBq/mL, iv after 60 mins by gamma counting; conditions: in vivo, 1 h; summary of the method: as §1
Blood [54] = test: Biodistribution in NMRI mouse blood at 3.7 MBq/mL, iv after 60 mins by gamma counting; conditions: in vivo, 1 h; summary of the method: as §1

Cc1ccc2nc(-c3ccc([18F])cc3)sc2c1
Drug uptake (Liver [1]): 24.8%
Drug uptake (Cerebellum [2]): 0.04%
Drug uptake (Lung [3]): 0.3%
SUV [4]: 0.1
Drug uptake (Intestine [5]): 19.3%
Drug uptake [6]: 0.27%
Drug uptake [7]: 3.3%
Drug uptake (Liver [8]): 24.6%
SUV [9]: 1.97
SUV (Lung [10]): 5.3
Drug uptake (Lung [11]): 14.4%
Drug uptake (Kidney [12]): 2.3%
Drug uptake (Heart [13]): 0.1%
Drug uptake [14]: 1.62%
SUV (Liver [15]): 9.2
SUV (Kidney [16]): 3.4
Drug uptake (Stomach [17]): 1.1%
Drug uptake [18]: 5.33%
Drug uptake (Blood [19]): 5.7%
Drug uptake [20]: 0.1%
Drug uptake (Heart [21]): 5.4%
Drug uptake [22]: 4%
Drug uptake (Cerebellum [23]): 0.42%
Drug uptake (Kidney [24]): 9.3%
Drug uptake (Blood [25]): 2.2%
SUV (Cerebellum [26]): 2.21
Drug uptake (Liver [27]): 51.8%
Drug uptake (Kidney [28]): 5.8%
SUV [29]: 0.2
Drug uptake [30]: 1.3%
SUV (Blood [31]): 0.8
SUV (Lung [32]): 0.5
Drug uptake (Cerebellum [33]): 5.99%
Drug uptake (Blood [34]): 1.1%
SUV (Cerebellum [35]): 0.15
Drug uptake (Lung [36]): 3.6%
SUV (Kidney [37]): 1.4
Drug uptake (Stomach [38]): 1.3%
Drug uptake (Liver [39]): 12%
Drug uptake (Intestine [40]): 8.9%
SUV (Heart [41]): 2
SUV (Liver [42]): 4.5
Drug uptake (Lung [43]): 1.3%
Drug uptake (Cerebellum [44]): 0.39%
SUV (Blood [45]): 0.4
Drug uptake (Kidney [46]): 3.6%
Drug uptake [47]: 0.4%
SUV [48]: 1.5
Drug uptake (Heart [49]): 0.9%
SUV (Heart [50]): 0.2
Drug uptake (Heart [51]): 0.5%
Drug uptake [52]: 0.2%
Drug uptake [53]: 0.07%
Drug uptake (Blood [54]): 2.8%
